Test results published in ChEMBL document CHEMBL4673224, “Synthesis of 7-benzylguanosine cap-analogue conjugates for eIF4E targeted degradation” (Eur J Med Chem, 2019).
Active and inactive are the calls of the source. The rule behind the calls is not given here.

Columns and labels:
[1] = target: Eukaryotic translation initiation factor 4E (Homo sapiens) (UniProt P06730); experiment: Inhibition of eIF4E binding to m7GMP in immobilized resin with HEK293 lysate at 500 uM by western blot analysis based competitive binding assay; type: subcellular
Outline: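 Cap pull-down is carried out on m7GMP agarose. HEK293 lysate is freeze-thawed thrice and cleared at 20,000 × g, and 350 μg protein is loaded for 2 h at 4 °C. After washes, the resin is incubated overnight with 500 μM compound in Buffer A (50 mM HEPES-KOH pH 7.5, 150 mM KCl). eIF4E remaining on the resin is read by anti-eIF4E western blot. m7GMP is the positive control and DMSO the negative control.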

[2] = target: T1, Protein cereblon/Eukaryotic translation initiation factor 4E (Homo sapiens) (UniProt P06730+Q96SW2); experiment: Protac activity at E3-liagse/eIF4E in human MDA-MB-231 cells assessed as reduction in eIF4E protein level at 25 to 200 uM after 24 to 72 hrs; type: cell-based; details: dose 25-200 µM, time 24-72 hrs
Outline: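 MDA-MB-231 cells are grown in RPMI-1640 with 10% FBS and 1 mM glutamine at 37 °C under 5% CO2. Cells are exposed to compound at 25–200 μM for 24–72 h, and eIF4E protein level is then assessed.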

[3] = target: Eukaryotic translation initiation factor 4E (Homo sapiens) (UniProt P06730); experiment: Inhibition of eIF4E binding to m7GDP in immobilized resin with HEK293 lysate at 500 uM by western blot analysis based competitive binding assay; type: subcellular; details: time 12.0 hrs
Outline: (§1)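 350 μg protein bound to m7GDP agarose for 2 h at 4 °C, washed, then exposed to compound in Buffer A overnight. Bound protein eluted in LDS buffer and probed with anti-eIF4E antibody. m7GDP is the positive control and DMSO the negative control.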

[4] = target: T1, Protein cereblon/Eukaryotic translation initiation factor 4E (Homo sapiens); experiment: Protac activity at E3-ligase/eIF4E in human K562 cells assessed as intracellular eIF4E degradation by Western blot analysis; type: cell-based
[5] = target: Eukaryotic translation initiation factor 4E (Homo sapiens) (UniProt P06730); experiment: Inhibition of eIF4E binding to m7GDP in immobilized resin with HEK293 lysate by western blot analysis based competitive binding assay; type: subcellular; details: dose 50-500 µM; outline: as §1

T1 sequence (P06730 whole entry, looked up): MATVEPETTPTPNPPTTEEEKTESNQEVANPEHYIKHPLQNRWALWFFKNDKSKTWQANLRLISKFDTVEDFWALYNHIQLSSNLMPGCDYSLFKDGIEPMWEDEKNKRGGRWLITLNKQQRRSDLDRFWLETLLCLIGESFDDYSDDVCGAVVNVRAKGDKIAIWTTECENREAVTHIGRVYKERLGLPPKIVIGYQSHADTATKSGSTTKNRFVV
T1 sequence (Q96SW2 whole entry, looked up): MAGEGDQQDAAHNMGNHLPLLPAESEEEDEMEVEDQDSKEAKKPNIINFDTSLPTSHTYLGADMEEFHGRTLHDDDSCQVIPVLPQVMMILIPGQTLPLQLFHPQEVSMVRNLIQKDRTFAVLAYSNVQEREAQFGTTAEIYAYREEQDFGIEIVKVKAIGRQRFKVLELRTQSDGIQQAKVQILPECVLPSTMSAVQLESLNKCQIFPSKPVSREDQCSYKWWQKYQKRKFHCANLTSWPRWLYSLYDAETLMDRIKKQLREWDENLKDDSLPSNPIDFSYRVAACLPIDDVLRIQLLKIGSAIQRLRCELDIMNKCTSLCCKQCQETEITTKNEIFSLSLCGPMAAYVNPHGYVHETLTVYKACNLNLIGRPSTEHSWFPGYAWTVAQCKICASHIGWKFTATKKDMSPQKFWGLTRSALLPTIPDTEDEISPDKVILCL
Sequence of Eukaryotic translation initiation factor 4E (Homo sapiens) (P06730 whole entry): as the sequence (P06730 whole entry, looked up) above

SMILES | inhibition [1] | Activity [2] | inhibition [3] | Activity [4] | inhibition [5]
Nc1nc2c(ncn2[C@@H]2O[C@H](COP(=O)(O)NCCCCCC(=O)Nc3cccc4c3CN(C3CCC(=O)NC3=O)C4=O)[C@@H](O)[C@H]2O)c(=O)[nH]1 (stereo partly drawn) | inactive |  |  |  | 
Nc1nc2c(c(=O)[nH]1)[n+](Cc1ccc(F)cc1)cn2[C@@H]1O[C@H](COP(=O)(O)OP(=O)(O)NCCCCCC(=O)Nc2cccc3c2CN(C2CCC(=O)NC2=O)C3=O)[C@@H](O)[C@H]1O (stereo partly drawn) |  | inactive | Active |  | 
Cc1ncsc1-c1ccc(CNC(=O)C2C[C@H](O)CN2C(=O)[C@@H](NC(=O)CCCCCNP(=O)(O)OP(=O)(O)OC[C@H]2O[C@@H](n3c[n+](Cc4ccccc4)c4c(=O)[nH]c(N)nc43)[C@H](O)[C@@H]2O)C(C)(C)C)cc1 (stereo partly drawn) |  | inactive | Active | inactive | 
Cc1ncsc1-c1ccc(CNC(=O)C2C[C@H](O)CN2C(=O)[C@@H](NC(=O)CCCCCNP(=O)(O)OP(=O)(O)OC[C@H]2O[C@@H](n3c[n+](Cc4ccc(F)cc4)c4c(=O)[nH]c(N)nc43)[C@H](O)[C@@H]2O)C(C)(C)C)cc1 (stereo partly drawn) |  | inactive | Active | inactive | 
Nc1nc2c(c(=O)[nH]1)[n+](Cc1ccccc1)cn2[C@@H]1O[C@H](COP(=O)(O)NCCCCCC(=O)Nc2cccc3c2CN(C2CCC(=O)NC2=O)C3=O)[C@@H](O)[C@H]1O (stereo partly drawn) | inactive |  |  |  | 
Nc1nc2c(c(=O)[nH]1)[n+](Cc1ccc(F)cc1)cn2[C@@H]1O[C@H](COP(=O)(O)OP(=O)(O)NCCOCCOCCOCCC(=O)Nc2cccc3c2CN(C2CCC(=O)NC2=O)C3=O)[C@@H](O)[C@H]1O (stereo partly drawn) |  | inactive | Active | inactive | 
Nc1nc2c(c(=O)[nH]1)[n+](Cc1ccccc1)cn2[C@@H]1O[C@H](COP(=O)(O)OP(=O)(O)NCCOCCOCCOCCC(=O)Nc2cccc3c2CN(C2CCC(=O)NC2=O)C3=O)[C@@H](O)[C@H]1O (stereo partly drawn) |  | inactive | Active | inactive | 
Nc1nc2c(c(=O)[nH]1)[n+](Cc1ccccc1)cn2[C@@H]1O[C@H](COP(=O)(O)OP(=O)(O)NCCCCCC(=O)Nc2cccc3c2CN(C2CCC(=O)NC2=O)C3=O)[C@@H](O)[C@H]1O (stereo partly drawn) |  | inactive | Active |  | Dose-dependent effect
Nc1nc2c(c(=O)[nH]1)[n+](Cc1ccccc1)cn2[C@@H]1O[C@H](COP(=O)(O)OP(=O)(O)NCCOCCOCCOCCOCCOCCOCCOCCC(=O)Nc2cccc3c2CN(C2CCC(=O)NC2=O)C3=O)[C@@H](O)[C@H]1O (stereo partly drawn) |  | inactive | Active |  | 
Nc1nc2c(ncn2[C@@H]2O[C@H](COS(=O)(=O)NC(=O)CCC(=O)NCCCCCC(=O)Nc3cccc4c3CN(C3CCC(=O)NC3=O)C4=O)[C@@H](O)[C@H]2O)c(=O)[nH]1 (stereo partly drawn) | inactive |  |  |  | 
Nc1nc2c(ncn2[C@@H]2O[C@H](COP(=O)(O)OP(=O)(O)NCCOCCOCCOCCOCCOCCOCCOCCC(=O)Nc3cccc4c3CN(C3CCC(=O)NC3=O)C4=O)[C@@H](O)[C@H]2O)c(=O)[nH]1 (stereo partly drawn) |  |  | inactive |  | 
Cc1ncsc1-c1ccc(CNC(=O)C2C[C@H](O)CN2C(=O)[C@@H](NC(=O)CCCCCNP(=O)(O)OP(=O)(O)OC[C@H]2O[C@@H](n3cnc4c(=O)[nH]c(N)nc43)[C@H](O)[C@@H]2O)C(C)(C)C)cc1 (stereo partly drawn) |  |  | inactive | inactive | 
Nc1nc2c(c(=O)[nH]1)[n+](Cc1ccc(F)cc1)cn2[C@@H]1O[C@H](COS(=O)(=O)NC(=O)CCC(=O)NCCCCCC(=O)Nc2cccc3c2CN(C2CCC(=O)NC2=O)C3=O)[C@@H](O)[C@H]1O (stereo partly drawn) | inactive |  |  |  | 
Nc1nc2c(ncn2[C@@H]2O[C@H](COP(=O)(O)OP(=O)(O)NCCCCCC(=O)Nc3cccc4c3CN(C3CCC(=O)NC3=O)C4=O)[C@@H](O)[C@H]2O)c(=O)[nH]1 (stereo partly drawn) |  |  | inactive |  | 
Nc1nc2c(c(=O)[nH]1)[n+](Cc1ccc(F)cc1)cn2[C@@H]1O[C@H](COP(=O)(O)OP(=O)(O)NCCOCCOCCOCCOCCOCCOCCOCCC(=O)Nc2cccc3c2CN(C2CCC(=O)NC2=O)C3=O)[C@@H](O)[C@H]1O (stereo partly drawn) |  | inactive | Active |  | 
Nc1nc2c(c(=O)[nH]1)[n+](Cc1ccccc1)cn2[C@@H]1O[C@H](COS(=O)(=O)NC(=O)CCC(=O)NCCCCCC(=O)Nc2cccc3c2CN(C2CCC(=O)NC2=O)C3=O)[C@@H](O)[C@H]1O (stereo partly drawn) | inactive |  |  |  | 
Nc1nc2c(ncn2[C@@H]2O[C@H](COP(=O)(O)OP(=O)(O)NCCOCCOCCOCCC(=O)Nc3cccc4c3CN(C3CCC(=O)NC3=O)C4=O)[C@@H](O)[C@H]2O)c(=O)[nH]1 (stereo partly drawn) |  |  | inactive | inactive | 
Nc1nc2c(c(=O)[nH]1)[n+](Cc1ccc(F)cc1)cn2[C@@H]1O[C@H](COP(=O)(O)NCCCCCC(=O)Nc2cccc3c2CN(C2CCC(=O)NC2=O)C3=O)[C@@H](O)[C@H]1O (stereo partly drawn) | inactive |  |  |  | 
